# Activity calls are given as the source filed them.
# Biological target: T1, Mu-type opioid receptor (Rattus norvegicus, UniProt P33535)
# Test: Displacement of [3H]diprenorphine from rat mu opioid receptor expressed in rat C6 cell membranes measured after 1 hr by liquid scintillation counting method
# Conditions: not given
# Procedure, shortened: (§1)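 Competition with 0.2 nM [3H]-diprenorphine on membranes (20 μg protein/tube) from stably transfected cells in 50 mM Tris-HCl pH 7.4, 1 h at room temperature with shaking; GF/C filtration, three washes, scintillation counting. Nonspecific binding defined with 10 μM naloxone.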
# T1 sequence (P33535 whole entry): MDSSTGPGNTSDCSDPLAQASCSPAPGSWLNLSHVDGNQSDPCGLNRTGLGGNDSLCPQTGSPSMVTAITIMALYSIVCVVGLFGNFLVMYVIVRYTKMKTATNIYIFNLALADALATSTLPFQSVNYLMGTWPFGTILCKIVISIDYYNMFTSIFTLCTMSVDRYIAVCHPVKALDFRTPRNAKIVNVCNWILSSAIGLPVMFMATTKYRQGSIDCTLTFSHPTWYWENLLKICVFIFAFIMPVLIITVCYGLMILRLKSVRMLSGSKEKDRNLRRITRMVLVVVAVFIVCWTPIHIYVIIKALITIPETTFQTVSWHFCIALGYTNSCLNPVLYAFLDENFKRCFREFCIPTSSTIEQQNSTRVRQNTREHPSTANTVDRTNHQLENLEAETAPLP
row,SMILES,Ki
1,CC(=O)N1CC[C@@H](NC(=O)[C@@H](N)Cc2c(C)cc(O)cc2C)c2cc(Cc3ccc4c(c3)OCCO4)ccc21.O=C(O)C(F)(F)F,0.38 nM
2,Cc1cc(O)cc(C)c1C[C@H](N)C(=O)N[C@@H]1CCNc2ccc(Cc3cnc4ccccc4c3)cc21.O=C(O)C(F)(F)F,0.1 nM

# Test system: Mus musculus
# Test: Antinociceptive activity in C57BL/6 mouse assessed as increase in latency to tail withdrawal up to 10 mg/kg, ip administered at 30 mins interval measured during compound dosing by warm water tail withdrawal assay relative to control
# Type: functional
# Conditions: not given
# Procedure, shortened: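 Male C57BL/6 mice, 20–30 g, 8–16 weeks. Saline ip, baseline latency 30 min later; then cumulative ip doses 1, 3.2, 10 mg/kg in 5% DMSO/saline at 30 min intervals, latency read 30 min after each. Tail tip (2–3 cm) in 50°C water, 20 s cutoff; expressed as % MPE (MPE = 20 s).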
row,SMILES,MPE
1,CC(=O)N1CC[C@@H](NC(=O)[C@@H](N)Cc2c(C)cc(O)cc2C)c2cc(Cc3ccc4c(c3)OCCO4)ccc21.O=C(O)C(F)(F)F,75%
2,Cc1cc(O)cc(C)c1C[C@H](N)C(=O)N[C@@H]1CCNc2ccc(Cc3cnc4ccccc4c3)cc21.O=C(O)C(F)(F)F,inactive

# Biological target: T2, Delta-type opioid receptor (Rattus norvegicus, UniProt P33533)
# T2 sequence (P33533 whole entry): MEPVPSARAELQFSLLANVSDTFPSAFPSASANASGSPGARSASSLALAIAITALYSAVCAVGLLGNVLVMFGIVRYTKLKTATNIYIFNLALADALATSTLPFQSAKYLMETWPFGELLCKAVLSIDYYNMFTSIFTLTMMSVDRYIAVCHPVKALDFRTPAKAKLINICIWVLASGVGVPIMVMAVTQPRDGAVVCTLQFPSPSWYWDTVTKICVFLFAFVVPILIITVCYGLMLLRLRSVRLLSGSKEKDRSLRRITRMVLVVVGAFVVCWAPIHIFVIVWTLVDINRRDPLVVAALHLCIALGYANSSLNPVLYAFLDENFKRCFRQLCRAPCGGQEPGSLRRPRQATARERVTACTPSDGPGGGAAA
# Test: Displacement of [3H]diprenorphine from rat delta opioid receptor expressed in rat C6 cell membranes measured after 1 hr by liquid scintillation counting method
# Conditions: not given
row,SMILES,Ki
1,CC(=O)N1CC[C@@H](NC(=O)[C@@H](N)Cc2c(C)cc(O)cc2C)c2cc(Cc3ccc4c(c3)OCCO4)ccc21.O=C(O)C(F)(F)F,0.83 nM
2,Cc1cc(O)cc(C)c1C[C@H](N)C(=O)N[C@@H]1CCNc2ccc(Cc3cnc4ccccc4c3)cc21.O=C(O)C(F)(F)F,1.5 nM

# Biological target: Mu-type opioid receptor (Rattus norvegicus) (UniProt P33535)
# Sequence (P33535 whole entry): as the sequence (P33535 whole entry) above
# Test: Agonist activity at rat mu opioid receptor expressed in rat C6 glioma cell membranes assessed as stimulation of [35S]GTPgammaS binding measured after 1 hr relative to DAMGO
# Type: functional
# Conditions: not given
row,SMILES,Efficacy
1,CC(=O)N1CC[C@@H](NC(=O)[C@@H](N)Cc2c(C)cc(O)cc2C)c2cc(Cc3ccc4c(c3)OCCO4)ccc21.O=C(O)C(F)(F)F,45%
2,Cc1cc(O)cc(C)c1C[C@H](N)C(=O)N[C@@H]1CCNc2ccc(Cc3cnc4ccccc4c3)cc21.O=C(O)C(F)(F)F,84%

# Biological target: T3, Kappa-type opioid receptor (Homo sapiens, UniProt P41145)
# T3 sequence (P41145 whole entry): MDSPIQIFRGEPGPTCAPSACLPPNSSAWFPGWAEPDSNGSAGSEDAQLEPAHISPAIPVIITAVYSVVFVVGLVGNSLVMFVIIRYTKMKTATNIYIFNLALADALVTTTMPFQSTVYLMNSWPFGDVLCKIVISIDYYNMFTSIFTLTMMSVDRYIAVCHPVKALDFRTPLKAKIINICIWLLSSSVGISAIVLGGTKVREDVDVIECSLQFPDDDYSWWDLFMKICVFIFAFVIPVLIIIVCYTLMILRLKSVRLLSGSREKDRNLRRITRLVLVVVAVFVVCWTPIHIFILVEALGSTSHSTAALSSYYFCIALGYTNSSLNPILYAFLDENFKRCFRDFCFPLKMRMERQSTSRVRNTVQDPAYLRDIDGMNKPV
# Test: Agonist activity at human kappa opioid receptor expressed in CHO cell membranes assessed as stimulation of [35S]GTPgammaS binding measured after 1 hr
# Type: functional
# Conditions: cho
row,SMILES,EC50
1,CC(=O)N1CC[C@@H](NC(=O)[C@@H](N)Cc2c(C)cc(O)cc2C)c2cc(Cc3ccc4c(c3)OCCO4)ccc21.O=C(O)C(F)(F)F,Not Active
2,Cc1cc(O)cc(C)c1C[C@H](N)C(=O)N[C@@H]1CCNc2ccc(Cc3cnc4ccccc4c3)cc21.O=C(O)C(F)(F)F,Not Active

# Biological target: T3, Kappa-type opioid receptor
# Test: Displacement of [3H]diprenorphine from human kappa opioid receptor expressed in CHO cell membranes measured after 1 hr by liquid scintillation counting method
# Conditions: not given
# Procedure, shortened: as §1
row,SMILES,Ki
1,CC(=O)N1CC[C@@H](NC(=O)[C@@H](N)Cc2c(C)cc(O)cc2C)c2cc(Cc3ccc4c(c3)OCCO4)ccc21.O=C(O)C(F)(F)F,142 nM
2,Cc1cc(O)cc(C)c1C[C@H](N)C(=O)N[C@@H]1CCNc2ccc(Cc3cnc4ccccc4c3)cc21.O=C(O)C(F)(F)F,16 nM

# Biological target: T3, Kappa-type opioid receptor
# Test: Agonist activity at human kappa opioid receptor expressed in CHO cell membranes assessed as stimulation of [35S]GTPgammaS binding to G protein incubated for 1 hr relative to U69,593
# Type: functional
# Conditions: not given
row,SMILES,Efficacy
1,CC(=O)N1CC[C@@H](NC(=O)[C@@H](N)Cc2c(C)cc(O)cc2C)c2cc(Cc3ccc4c(c3)OCCO4)ccc21.O=C(O)C(F)(F)F,inactive
2,Cc1cc(O)cc(C)c1C[C@H](N)C(=O)N[C@@H]1CCNc2ccc(Cc3cnc4ccccc4c3)cc21.O=C(O)C(F)(F)F,inactive

# Biological target: T1, Mu-type opioid receptor
# Test: Agonist activity at rat mu opioid receptor expressed in rat C6 cell membranes assessed as stimulation of [35S]GTPgammaS binding measured after 1 hr
# Type: functional
# Conditions: not given
# Procedure, shortened: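 Membranes (10–20 μg protein/tube) from stably transfected cells incubated 1 h at 25°C in 50 mM Tris-HCl, 100 mM NaCl, 5 mM MgCl2, pH 7.4, with 0.1 nM [35S]-GTPγS, 30 μM GDP and varying test concentrations; filtration, scintillation counting.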
row,SMILES,EC50
1,CC(=O)N1CC[C@@H](NC(=O)[C@@H](N)Cc2c(C)cc(O)cc2C)c2cc(Cc3ccc4c(c3)OCCO4)ccc21.O=C(O)C(F)(F)F,13 nM
2,Cc1cc(O)cc(C)c1C[C@H](N)C(=O)N[C@@H]1CCNc2ccc(Cc3cnc4ccccc4c3)cc21.O=C(O)C(F)(F)F,2.2 nM

# Test system: not listed separately
# Test: Lipophilicity, log P of the compound
# Type: physicochemical
# Conditions: octanol/water
row,SMILES,logP
1,CC(=O)N1CC[C@@H](NC(=O)[C@@H](N)Cc2c(C)cc(O)cc2C)c2cc(Cc3ccc4c(c3)OCCO4)ccc21.O=C(O)C(F)(F)F,3.1
2,Cc1cc(O)cc(C)c1C[C@H](N)C(=O)N[C@@H]1CCNc2ccc(Cc3cnc4ccccc4c3)cc21.O=C(O)C(F)(F)F,3.7

# Biological target: Delta-type opioid receptor (Rattus norvegicus) (UniProt P33533)
# Sequence (P33533 whole entry): as the sequence (P33533 whole entry) above
# Test: Agonist activity at rat delta opioid receptor expressed in rat C6 cell membranes assessed as stimulation of [35S]GTPgammaS binding incubated for 1 hr relative to DPDPE
# Type: functional
# Conditions: not given
row,SMILES,Efficacy
1,CC(=O)N1CC[C@@H](NC(=O)[C@@H](N)Cc2c(C)cc(O)cc2C)c2cc(Cc3ccc4c(c3)OCCO4)ccc21.O=C(O)C(F)(F)F,inactive
2,Cc1cc(O)cc(C)c1C[C@H](N)C(=O)N[C@@H]1CCNc2ccc(Cc3cnc4ccccc4c3)cc21.O=C(O)C(F)(F)F,inactive

# Biological target: T2, Delta-type opioid receptor
# Test: Agonist activity at rat delta opioid receptor expressed in rat C6 cell membranes assessed as stimulation of [35S]GTPgammaS binding measured after 1 hr
# Type: functional
# Conditions: c6
row,SMILES,EC50
1,CC(=O)N1CC[C@@H](NC(=O)[C@@H](N)Cc2c(C)cc(O)cc2C)c2cc(Cc3ccc4c(c3)OCCO4)ccc21.O=C(O)C(F)(F)F,Not Active
2,Cc1cc(O)cc(C)c1C[C@H](N)C(=O)N[C@@H]1CCNc2ccc(Cc3cnc4ccccc4c3)cc21.O=C(O)C(F)(F)F,Not Active

# Organism: Rattus norvegicus
# Test: Selectivity ratio of Ki for rat delta opioid receptor expressed in rat C6 cell membranes to Ki for rat mu opioid receptor expressed in rat C6 cell membranes
# Type: cell-based
# Conditions: not given
# Procedure, shortened: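 Competition binding against 0.2 nM [3H]-diprenorphine, using C6 membranes expressing rat MOR or rat DOR (20 μg protein/tube). Run in 50 mM Tris-HCl pH 7.4, 1 h at room temperature with shaking, then filtration and scintillation counting. Nonspecific binding with 10 μM naloxone.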
row,SMILES,Ratio Ki
1,CC(=O)N1CC[C@@H](NC(=O)[C@@H](N)Cc2c(C)cc(O)cc2C)c2cc(Cc3ccc4c(c3)OCCO4)ccc21.O=C(O)C(F)(F)F,2
2,Cc1cc(O)cc(C)c1C[C@H](N)C(=O)N[C@@H]1CCNc2ccc(Cc3cnc4ccccc4c3)cc21.O=C(O)C(F)(F)F,15
